Laboratory results taken from ChEMBL document CHEMBL1921743, “Design, synthesis, biophysical and biological studies of trisubstituted naphthalimides as G-quadruplex ligands” (Bioorg Med Chem, 2011).
pIC50: −log10 of the molar value. Active and inactive are the calls of the source. No cut-off for these calls is given here.

Experiments:
[1] = molecular target: DNA polymerase I, thermostable (Thermus aquaticus) (UniProt P19821); test: Inhibition of Thermus aquaticus taq polymerase at 0.5 to 100 uM after 72 hrs by ELISA based TRAP assay
DNA polymerase I, thermostable (Thermus aquaticus), sequence (P19821 whole entry): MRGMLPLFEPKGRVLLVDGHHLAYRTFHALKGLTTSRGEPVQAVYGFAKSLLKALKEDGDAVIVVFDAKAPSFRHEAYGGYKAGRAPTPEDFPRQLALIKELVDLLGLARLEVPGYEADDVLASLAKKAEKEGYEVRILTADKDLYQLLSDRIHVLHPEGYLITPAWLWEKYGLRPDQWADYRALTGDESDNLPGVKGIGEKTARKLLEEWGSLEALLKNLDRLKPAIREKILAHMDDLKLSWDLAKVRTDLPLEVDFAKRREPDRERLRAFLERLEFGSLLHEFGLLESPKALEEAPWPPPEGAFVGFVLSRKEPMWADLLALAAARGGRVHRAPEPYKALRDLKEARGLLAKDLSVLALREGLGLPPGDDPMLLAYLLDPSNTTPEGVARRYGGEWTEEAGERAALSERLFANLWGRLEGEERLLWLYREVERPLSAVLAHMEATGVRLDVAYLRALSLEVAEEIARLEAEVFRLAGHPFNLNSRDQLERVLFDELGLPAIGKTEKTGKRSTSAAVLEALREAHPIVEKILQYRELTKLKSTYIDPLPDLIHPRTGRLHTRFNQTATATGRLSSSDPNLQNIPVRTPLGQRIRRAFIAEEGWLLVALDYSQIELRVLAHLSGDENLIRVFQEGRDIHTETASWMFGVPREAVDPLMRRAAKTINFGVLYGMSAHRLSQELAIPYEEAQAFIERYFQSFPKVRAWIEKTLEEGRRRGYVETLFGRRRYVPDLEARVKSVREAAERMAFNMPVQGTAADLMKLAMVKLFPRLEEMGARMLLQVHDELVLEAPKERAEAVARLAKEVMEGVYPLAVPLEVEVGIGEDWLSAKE
In short: (§1)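 A549 cells exposed to compound at several concentrations for 72 h. Extracts (1–3 × 10^5 cell equivalents) run in a TRAP PCR-ELISA: P1-TS extension 20 min at 25 °C, then 30 PCR cycles, with an internal standard. Telomerase activity comes from elongation products; Taq activity from internal-standard amplification. Heat-inactivated extract serves as negative control. Triplicates, mean ± SEM, paired t-test.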

NIH3T3 [2] = test: Cytotoxicity against mouse NIH/3T3 cells after 5 days by MTT assay; assay type: cell-based; settings: NIH3T3, 120 h
In short: (§2)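 Mouse embryo fibroblasts grown with bovine calf serum in place of fetal serum. Plated at 1000–3000/well, attached 24 h, then exposed to 0.1–100 µM drug at 37 °C for 5 days alongside 0.2% DMSO controls. MTT for 4 h, acidified isopropanol, A570 read. Eight replicates per point; IC50 taken graphically, mean ± SD of three experiments.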

[3] = molecular target: Telomerase reverse transcriptase (Homo sapiens) (UniProt O14746); test: Inhibition of telomerase in human A549 cells after 72 hrs by ELISA based TRAP assay; assay type: cell-based; in short: as §1
Telomerase reverse transcriptase (Homo sapiens), sequence (O14746 whole entry): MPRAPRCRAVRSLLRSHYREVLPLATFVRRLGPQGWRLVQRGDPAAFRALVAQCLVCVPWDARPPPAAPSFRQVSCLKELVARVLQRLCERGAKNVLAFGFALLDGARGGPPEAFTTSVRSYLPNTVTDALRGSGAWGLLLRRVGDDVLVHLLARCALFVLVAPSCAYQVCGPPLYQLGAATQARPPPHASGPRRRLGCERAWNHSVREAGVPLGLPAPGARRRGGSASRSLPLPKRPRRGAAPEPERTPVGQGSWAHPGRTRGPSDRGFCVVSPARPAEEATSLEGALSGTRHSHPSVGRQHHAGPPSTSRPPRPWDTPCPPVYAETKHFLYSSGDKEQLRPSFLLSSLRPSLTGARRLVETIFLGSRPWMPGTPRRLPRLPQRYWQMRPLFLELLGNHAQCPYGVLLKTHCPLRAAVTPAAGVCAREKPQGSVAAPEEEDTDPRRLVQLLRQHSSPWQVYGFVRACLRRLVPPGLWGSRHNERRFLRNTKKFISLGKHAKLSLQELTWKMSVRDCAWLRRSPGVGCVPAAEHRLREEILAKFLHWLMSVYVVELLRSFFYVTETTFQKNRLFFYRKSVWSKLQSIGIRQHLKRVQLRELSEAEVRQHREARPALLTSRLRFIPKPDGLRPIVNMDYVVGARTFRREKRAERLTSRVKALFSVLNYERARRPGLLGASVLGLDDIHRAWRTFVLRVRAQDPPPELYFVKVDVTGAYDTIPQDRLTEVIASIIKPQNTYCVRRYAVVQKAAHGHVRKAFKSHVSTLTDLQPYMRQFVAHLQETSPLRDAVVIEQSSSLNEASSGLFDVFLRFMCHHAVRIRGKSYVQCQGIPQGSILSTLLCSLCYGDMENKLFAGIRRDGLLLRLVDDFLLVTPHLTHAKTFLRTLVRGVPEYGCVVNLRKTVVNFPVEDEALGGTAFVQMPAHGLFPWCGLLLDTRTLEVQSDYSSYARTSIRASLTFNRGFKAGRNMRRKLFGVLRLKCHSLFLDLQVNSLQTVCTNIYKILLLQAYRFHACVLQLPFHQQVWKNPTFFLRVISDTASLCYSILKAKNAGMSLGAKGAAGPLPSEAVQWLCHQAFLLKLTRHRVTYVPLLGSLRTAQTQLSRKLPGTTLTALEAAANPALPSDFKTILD

Nucleic Acid [4] = test: Binding affinity to human telomeric AGGG(TTAGGG)3 quadruplex assessed as fluorescence quenching at 10 uM after 3 mins by fluorescence titration method; assay type: nucleic-acid assay
In short: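 Ligand held at 10 µM (final 2% DMSO) in K-phosphate/70 mM KCl buffer, pH 7.0, 25 °C, titrated with 100–160 µM annealed quadruplex in 5–10 µL additions, ≥3 min equilibration each. Emission recorded 400–600 nm. Fraction free ligand from the change in emission maximum, plotted against quadruplex concentration and fitted for Kb and n; ≥3 experiments.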

Nucleic Acid [5] = test: Binding affinity to human telomeric AGGG(TTAGGG)3 quadruplex after 4 secs by circular dichroism spectroscopy analysis; assay type: nucleic-acid assay
[6] = molecular target: Telomerase reverse transcriptase (Homo sapiens) (UniProt O14746); test: Inhibition of telomerase in human A549 cells at 0.05 to 100 uM after 72 hrs by ELISA based TRAP assay; assay type: cell-based; in short: as §1
Nucleic Acid [7] = test: Binding affinity to human telomeric AGGG(TTAGGG)3 quadruplex in first binding event at 480 to 640 uM every 300 to 400 secs at pH 7 by isothermal titration calorimetry analysis; assay type: nucleic-acid assay
In short: (§3)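 Isothermal titration calorimetry at 25 °C, pH 7.0 (20 mM K phosphate, 70 mM KCl, 0.1 mM EDTA). Quadruplex annealed 90 °C for 5 min, slow-cooled, held 24 h at 4 °C, used at 30–40 µM. Ligand 480–640 µM, 5–10 µL injections every 300/400 s, 25–50 injections. First injection discarded; dilution heat subtracted; multiple-sites fit gives Kb for each sequential event.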

A549 = test: Cytotoxicity against human A549 cells after 5 days by MTT assay; assay type: functional, cell-based; settings: for pIC50: A549, 120 h
In short: (§4)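 Cells kept in RPMI-1640 with 10% FCS, 2 mM glutamine and gentamycin, 37 °C, 5% CO2. Seeded at 1000–3000/well, attached 24 h, then given 0.1–100 µM drug for 5 days; 0.2% DMSO controls. MTT added for 4 h, formazan dissolved in acidified isopropanol, A570 read. Eight replicates per point. IC50 read graphically from growth curves; mean ± SD of three experiments.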

Nucleic Acid [8] = test: Binding affinity to human telomeric AGGG(TTAGGG)3 quadruplex assessed as melting temperature at 1:1 compound to DNA ratio at pH 7 by UV-visible spectrophotometer analysis; assay type: nucleic-acid assay
In short: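 UV melting of 25 µM annealed quadruplex alone or with ligand at 1:1 or 2:1 ligand/DNA, pH 7.0 K-phosphate/KCl buffer. Absorbance at 295 nm, 20–85 °C, heating at 0.5 °C/min, 1 mm path. Tm taken as mean ± SD of at least three runs.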

M14 = test: Cytotoxicity against human M14 cells after 5 days by MTT assay; assay type: functional, cell-based; settings: for pIC50: M14, 120 h; in short: as §4
Nucleic Acid [9] = test: Binding affinity to satellite DNA by UV titration method method; assay type: nucleic-acid assay
NIH3T3 [10] = test: Cytotoxicity against mouse NIH/3T3 cells assessed as growth inhibition at 0.1 to 100 uM after 5 days by MTT assay; assay type: cell-based; settings: nih3t3, 120 h; in short: as §2
[11] = molecular target: Telomerase reverse transcriptase (Homo sapiens) (UniProt O14746); test: Inhibition of telomerase in human A549 cells at 5 uM after 72 hrs by ELISA based TRAP assay; assay type: cell-based; in short: as §1
Nucleic Acid [12] = test: Binding affinity to human telomeric AGGG(TTAGGG)3 quadruplex in second binding event at 480 to 640 uM every 300 to 400 secs at pH 7 by isothermal titration calorimetry method; assay type: nucleic-acid assay; in short: as §3
[13] = molecular target: DNA polymerase I, thermostable (Thermus aquaticus) (UniProt P19821); test: Inhibition of Thermus aquaticus taq polymerase at 0.1 to 50 uM after 72 hrs by ELISA based TRAP assay; in short: as §1
Nucleic Acid [14] = test: Binding affinity to duplex DNA d(CGCGAATTCGCG)2 duplex at pH 7 by isothermal titration calorimetry method; assay type: nucleic-acid assay
In short: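 ITC at 298 K. Ligand dissolved in the DNA buffer (20 mM potassium phosphate, 70 mM KCl, 0.1 mM EDTA, pH 7.0). 480–640 µM ligand injected in 5–10 µL aliquots into 30–40 µM annealed duplex every 300 or 400 s, 25–50 injections, stirring 150 rpm. Heats corrected for ligand dilution; isotherms fitted for Kb, ΔH and n.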

[15] = molecular target: DNA polymerase I, thermostable (Thermus aquaticus) (UniProt P19821); test: Inhibition of Thermus aquaticus taq polymerase at 10 to 100 uM after 72 hrs by ELISA based TRAP assay; in short: as §1

SMILES	inhibition [3]	Kb (Nucleic Acid [4]) [×10⁵ /M]	Activity (Nucleic Acid [5])	Kb (Nucleic Acid [7])	Tm (Nucleic Acid [8]) [°C]	growth inhibition (GI) (A549)	pIC50 (A549)	growth inhibition (GI) (M14)	pIC50 (M14)	further results
O=C(CCN1CCCC1)Nc1cc2c3c(cc(NC(=O)CCN4CCCC4)cc3c1)C(=O)N(CCCN1CCOCC1)C2=O	Dose-dependent effect	10	Active	4 ×10⁵ /M	60	Dose-dependent effect	4.39	Dose-dependent effect	4.46	inhibition [1]: Active; pIC50 (NIH3T3 [2]): 5.34; inhibition [6]: Active
O=C(CCN1CCCC1)Nc1cc2c3c(cc(NC(=O)CCN4CCCC4)cc3c1)C(=O)N(CCCN1CCN(C(=O)CCN3CCCC3)CC1)C2=O		9								
O=C(CCN1CCCC1)Nc1cc2c3c(cc(NC(=O)CCN4CCCC4)cc3c1)C(=O)N(CCN1CCN(C(=O)CCN3CCCC3)CC1)C2=O		7								
O=C(CCN1CCCC1)Nc1cc2c3c(cc(NC(=O)CCN4CCCC4)cc3c1)C(=O)N(CCCN1CCCCC1)C2=O	Dose-dependent effect	24	Active	5 ×10⁷ /M	60	Dose-dependent effect	5.00	Dose-dependent effect	5.10	Activity (Nucleic Acid [9]): inactive; pIC50 (NIH3T3 [2]): 4.36; inhibition [11]: 26%; Kb (Nucleic Acid [12]): 6 ×10⁵ /M; inhibition [15]: Active
CN(C)CCN1C(=O)c2cc(NC(=O)CCN3CCCC3)cc3cc(NC(=O)CCN4CCCC4)cc(c23)C1=O		6								

The next lines start with results.

inhibition [3]	Kb (Nucleic Acid [4]) [×10⁵ /M]	Activity (Nucleic Acid [5])	Kb (Nucleic Acid [7])	Tm (Nucleic Acid [8]) [°C]	SMILES	growth inhibition (GI) (A549)	pIC50 (A549)	growth inhibition (GI) (M14)	pIC50 (M14)	further results
	12				O=C(CCN1CCCC1)Nc1cc2c3c(cc(NC(=O)CCN4CCCC4)cc3c1)C(=O)N(CCN1CCCC1)C2=O					
Dose-dependent effect	30	Active	2 ×10⁷ /M	60	O=C(CCN1CCCC1)Nc1cc2c3c(cc(NC(=O)CCN4CCCC4)cc3c1)C(=O)N(CCCN1CCCC1)C2=O	Dose-dependent effect	5.28	Dose-dependent effect	5.82	Activity (Nucleic Acid [9]): inactive; Activity (NIH3T3 [10]): Non-toxic; inhibition [11]: 50%; Kb (Nucleic Acid [12]): 5 ×10⁵ /M; inhibition [13]: inactive; Kb (Nucleic Acid [14]): 5 ×10⁵ /M
	9				O=C(CCN1CCCC1)Nc1cc2c3c(cc(NC(=O)CCN4CCCC4)cc3c1)C(=O)N(CCN1CCCCC1)C2=O					
